Source: ChEMBL document CHEMBL1137002, “Synthesis and electrochemistry of 2-ethenyl and 2-ethanyl derivatives of 5-nitroimidazole and antimicrobial activity against Giardia lamblia” (J Med Chem, 2009)
Calls of active or inactive are those of the source. The calls are words filed in the database; no cut-off is given here.

Columns and labels:
HeLa = assay: Cytotoxicity against human HeLa cells after 2 days by Alamar blue assay; type: cell-based; settings: 48 h
Giardia intestinalis [1] = assay: Antigiardial activity against Giardia lamblia GS/M trophozoites infected in C57BL/6 mouse assessed as reduction in live trophozoite number in small intestine at 10 mg/kg, po administered as 5 doses for 3 days relative to control; type: functional; settings: for Activity: Giardia duodenalis
Method in brief: (§1)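 Adult C57BL/6 mice infected orally with G. lamblia GS/M trophozoites; from 2 days post-infection, five oral gavage doses over 3 days (10 or 2 mg/kg), with controls given methylcellulose/PBS vehicle. Day 5: whole small intestine opened, placed in PBS on ice 10 min, shaken, and live trophozoites counted by hemocytometer under phase contrast. Mean ± SE of 3–7 animals; t test versus vehicle controls, p < 0.05.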

Giardia intestinalis [2] = assay: Antigiardial activity against Giardia lamblia GS/M trophozoites infected in C57BL/6 mouse assessed as reduction in live trophozoite number in small intestine at 2 mg/kg, po administered as 5 doses for 3 days; type: functional, organism-based; parameters: dose 2 mg/kg; settings: Giardia duodenalis; method in brief: as §1
Giardia intestinalis [3] = assay: Antigiardial activity against Giardia lamblia trophozoites isolates after 2 days by bactiter-glo viability assay; type: functional, organism-based; settings: Giardia duodenalis, 48 h
Giardia intestinalis [4] = assay: Antigiardial activity against metronidazole-resistant Giardia lamblia isolate 106 trophozoite after 2 days by bactiter-glo viability assay; type: functional, organism-based; settings: Giardia duodenalis, isolate 106, 48 h
Method in brief: (§2)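 Trophozoites from mid-log cultures in TYI-S-33 with 10% bovine serum and 1 mg/mL bovine bile, grown anaerobically. Mz-resistant lines kept on 50 μM Mz but grown without it for 2–3 days beforehand. 1000–2000 cells/well, 1:3 serial dilutions, final 20 μM to 0.4 nM. 2 days at 37 °C anaerobically. ATP luminescence read-out. EC50 taken by graphic extrapolation of concentration–response curves. Mean ± SE of three experiments.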

Giardia intestinalis [5] = assay: Antigiardial activity against metronidazole-sensitive Giardia lamblia isolate 106 trophozoite after 2 days by bactiter-glo viability assay; type: functional, organism-based; settings: Giardia duodenalis, isolate 106, 48 h; method in brief: as §2
Mus musculus = assay: Toxicity in C57BL/6 mouse at 10 mg/kg, po after 3 days; type: organism-based; parameters: dose 10 mg/kg, route oral; settings: in vivo, 72 h
Method in brief: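 G. lamblia GS/M-infected adult C57BL/6 mice were watched for clinically observable untoward effects across the 3-day treatment period, which consisted of five oral gavage doses at 10 mg/kg in methylcellulose/PBS given from day 2 after infection.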

[6] = Therapeutic index, ratio of IC50 for human HeLa cells to EC50 for Giardia lamblia trophozoites isolates; type: cell-based; settings: read-out: Ratio IC50/EC50
Giardia intestinalis [7] = assay: Antigiardial activity against metronidazole-sensitive Giardia lamblia isolate 713 trophozoite after 2 days by bactiter-glo viability assay; type: functional, organism-based; settings: Giardia duodenalis, isolate 713, 48 h; method in brief: as §2
Giardia intestinalis [8] = assay: Antigiardial activity against metronidazole-resistant Giardia lamblia isolate 713 trophozoite after 2 days by bactiter-glo viability assay; type: functional, organism-based; settings: Giardia duodenalis, isolate 713, 48 h; method in brief: as §2
Giardia intestinalis [9] = assay: Antigiardial activity against Giardia lamblia GS/M trophozoites infected in C57BL/6 mouse assessed as parasite eradication in small intestine at 10 mg/kg, po administered as 5 doses for 3 days; type: functional, organism-based; parameters: dose 10 mg/kg; settings: Giardia duodenalis; method in brief: as §1

SMILES	IC50 (HeLa)	Activity (Giardia intestinalis [1])	Activity (Giardia intestinalis [2])	EC50 (Giardia intestinalis [3]; read-out: pEC50 (converted))	EC50 (Giardia intestinalis [4])	EC50 (Giardia intestinalis [5])	Activity (Mus musculus)	selectivity ratio [6]	EC50 (Giardia intestinalis [7])	EC50 (Giardia intestinalis [8])	Activity (Giardia intestinalis [9])	EC50 (Giardia intestinalis [3]; read-out: EC50)	fold change (FC) (Giardia intestinalis [1])
Cn1c([N+](=O)[O-])cnc1/C=C/c1ccc(Br)cc1	72400 nM	inactive	inactive	49 nM	72.4 nM	200 nM	Non-toxic	1480	91.2 nM	8.13 nM			
Cc1ccc(CCc2ncc([N+](=O)[O-])n2C)cc1	> 100000 nM			282 nM				> 357					
Cn1c([N+](=O)[O-])cnc1/C=C/c1ccc(Cl)cc1Cl	> 100000 nM			234 nM				> 427					
Cn1c([N+](=O)[O-])cnc1/C=C/c1ccccc1	> 100000 nM	Active		38.9 nM	55 nM	398 nM	Non-toxic	> 2570	525 nM	20.4 nM	Active		
Cn1c([N+](=O)[O-])cnc1/C=C/c1ccc2c(c1)OCO2	74100 nM			69.2 nM				1070				69 nM	
Cc1cc(C)c(/C=C/c2ncc([N+](=O)[O-])n2C)c(C)c1				339 nM	204 nM	427 nM		32	1290 nM	229 nM			
Cn1c([N+](=O)[O-])cnc1/C=C/c1ccccc1Cl	> 100000 nM			72.4 nM	60.3 nM	251 nM		> 1380	115 nM	30.2 nM			
COc1cccc(/C=C/c2ncc([N+](=O)[O-])n2C)c1	> 100000 nM			155 nM				> 646					
CC(=O)OC(c1ccc(C)cc1)C(OC(C)=O)c1ncc([N+](=O)[O-])n1C (configuration not stated)	> 100000 nM			316 nM	513 nM	3090 nM		> 319	5130 nM	174 nM			
COc1ccc(/C=C/c2ncc([N+](=O)[O-])n2C)c(OC)c1OC	> 100000 nM			617 nM				> 162					
Cn1c([N+](=O)[O-])cnc1/C=C/c1ccsc1	> 100000 nM			97.7 nM	91.2 nM	389 nM	Non-toxic	> 1020	1050 nM	24.5 nM			
Cn1c([N+](=O)[O-])cnc1/C=C/c1ccco1		Active		33.9 nM	35.5 nM	363 nM	Non-toxic	2750	490 nM	20.4 nM	Active		
Cn1c([N+](=O)[O-])cnc1/C=C/c1ccccc1I	> 100000 nM			60.3 nM				> 1660					
Cn1c([N+](=O)[O-])cnc1/C=C/c1ccccc1Br	72400 nM			49 nM	41.7 nM	282 nM		1480	117 nM	18.2 nM			
Cn1c([N+](=O)[O-])cnc1/C=C/c1ccc(Cl)cc1	91200 nM			52.5 nM	72.4 nM	257 nM		1740	145 nM	36.3 nM			
Cn1c([N+](=O)[O-])cnc1C(Br)C(Br)c1ccc(Br)cc1 (configuration not stated)	7940 nM			347 nM	214 nM	2880 nM		23	479 nM	182 nM			
Cc1ccc(/C=C/c2ncc([N+](=O)[O-])n2C)cc1	> 100000 nM			162 nM									
Cn1c([N+](=O)[O-])cnc1/C=C/c1ccc(OC(F)(F)F)cc1	83200 nM			741 nM				112					
Cn1c([N+](=O)[O-])cnc1/C=C/c1ccc2ccccc2c1				60.3 nM				1620					

SMILES	IC50 (HeLa)	Activity (Giardia intestinalis [1])	Activity (Giardia intestinalis [2])	EC50 (Giardia intestinalis [3]; read-out: pEC50 (converted))	EC50 (Giardia intestinalis [4])	EC50 (Giardia intestinalis [5])	Activity (Mus musculus)	selectivity ratio [6]	EC50 (Giardia intestinalis [7])	EC50 (Giardia intestinalis [8])	Activity (Giardia intestinalis [9])	EC50 (Giardia intestinalis [3]; read-out: EC50)	fold change (FC) (Giardia intestinalis [1])
Cn1c([N+](=O)[O-])cnc1/C=C/c1cccc(Br)c1	87100 nM			46.8 nM	42.7 nM	115 nM		1860	126 nM	32.4 nM			
Cn1c([N+](=O)[O-])cnc1/C=C/c1ccccc1-c1ccccc1	> 100000 nM			851 nM	537 nM	1230 nM		> 117	4570 nM	347 nM			
Cc1cccc(/C=C/c2ncc([N+](=O)[O-])n2C)c1	30900 nM			39.8 nM				776					
Cn1c([N+](=O)[O-])cnc1/C=C/c1cccc(Cl)c1	30200 nM			21.9 nM				1380					
CCOC(OCC)c1ccc(/C=C/c2ncc([N+](=O)[O-])n2C)cc1				52.5 nM	64.6 nM	200 nM		1860	708 nM	32.4 nM			
Cc1ncc([N+](=O)[O-])n1CCO [METRONIDAZOLE]			inactive		3980 nM	25700 nM			44700 nM	1480 nM	inactive	2630 nM	1000
Cn1c([N+](=O)[O-])cnc1/C=C/c1cccs1	91200 nM			81.3 nM				1120					
Cn1c([N+](=O)[O-])cnc1C(O)C(O)c1ccc(Br)cc1 (configuration not stated)	91200 nM			447 nM				208					
Cn1ccnc1/C=C/c1ncc([N+](=O)[O-])n1C	91200 nM	Active	Active	75.9 nM	87.1 nM	251 nM	Non-toxic	1200	1170 nM	51.3 nM	Active		
CC(=O)OC(c1ccc(Br)cc1)C(OC(C)=O)c1ncc([N+](=O)[O-])n1C (configuration not stated)				224 nM				436					
Cn1c([N+](=O)[O-])cnc1/C=C/c1cccc2ccccc12	100000 nM							1000				100 nM	
Cn1c([N+](=O)[O-])cnc1/C=C/c1cccc(F)c1	> 100000 nM	Active	Active	40.7 nM	30.9 nM	93.3 nM	Non-toxic	> 2460	123 nM	25.7 nM	Active		
Cn1c([N+](=O)[O-])cnc1CCc1ccccc1	> 100000 nM			209 nM	174 nM	2570 nM	Non-toxic	> 474	5010 nM	102 nM			
Cc1ccc(C(O)C(O)c2ncc([N+](=O)[O-])n2C)cc1 (configuration not stated)	> 100000 nM			832 nM				> 120					
Cc1ccc(C(Br)C(Br)c2ncc([N+](=O)[O-])n2C)cc1 (configuration not stated)	11200 nM			64.6 nM				174					
Cc1ccccc1/C=C/c1ncc([N+](=O)[O-])n1C				69.2 nM				1350					
Cn1c([N+](=O)[O-])cnc1/C=C/c1cccc(I)c1				93.3 nM				339					
Cn1c([N+](=O)[O-])cnc1CCc1ccc(Br)cc1				1150 nM				85				1150 nM	
